Laboratory results: ChEMBL document CHEMBL1139927, “A new class of nifuroxazide analogues: synthesis of 5-nitrothiophene derivatives with antimicrobial activity against multidrug-resistant Staphylococcus aureus” (2007)
≈ marks a conversion by molar mass, not a printed value. Blank lines part the entries; values can stand above or below the compound they belong to.

Assays:
Assay type in all cases: functional
[1] = system: Staphylococcus aureus; experiment: Antimicrobial activity against multidrug-resistant Staphylococcus aureus 3SP/R33 after 18 hrs by serial dilution test; settings: 3SP/R33, 18 h
Method in brief: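 Broth twofold macro-dilution in Tryptic Soy Broth. Inoculum came from fresh cultures grown on plate count agar for 18 h at 35 °C and was adjusted to McFarland no. 1. Compound stocks were made in DMSO (2–5% in assay), with ethanol as co-solvent, and diluted in TSB. Tubes were incubated at 35 °C for 18 h. MIC = lowest concentration giving no visible growth; run in quadruplicate.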

[2] = system: Staphylococcus aureus; experiment: Antimicrobial activity against multidrug-resistant Staphylococcus aureus 3SP/R33 […] after 24 hrs; settings: 3SP/R33, 24 h
Method in brief: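 MBC: 10 µL was taken from each tube that stayed clear in the broth dilution MIC test. Each aliquot was spread over the whole surface of a Müller–Hinton agar plate, and plates were incubated at 35 °C for 24 h to read bactericidal concentration.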

[3] = system: Staphylococcus aureus; experiment: Antimicrobial activity against Staphylococcus aureus ATCC 25923 after 18 hrs by serial dilution test; settings: ATCC 25923, 18 h
Method in brief: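 Twofold broth macro-dilution in Tryptic Soy Broth. Inoculum taken from fresh 18 h, 35 °C cultures on plate count agar and adjusted to McFarland no. 1. Compounds prepared as DMSO stocks and diluted in TSB, with ethanol as co-solvent and 2–5% DMSO in the assay. Tubes incubated at 35 °C for 18 h and read visually. MIC is the lowest concentration giving complete growth inhibition; run in quadruplicate.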

Compound: CCc1ccc(C(=O)N/N=C/c2ccc([N+](=O)[O-])s2)cc1
MIC [1]: 5.8 mg/L (≈ 19.1 µM) | MBC [2]: > 92.8 mg/L | MIC [3]: ≤ 22.2 µM

Compound: CCCc1ccc(C(=O)N/N=C/c2ccc([N+](=O)[O-])s2)cc1
MIC [1]: 7.25 mg/L (≈ 22.8 µM) | MBC [2]: > 29 mg/L | MIC [3]: ≤ 36.5 µM

Compound: CCCCc1ccc(C(=O)N/N=C/c2ccc([N+](=O)[O-])s2)cc1
MIC [1]: 12.7 mg/L (≈ 38.3 µM) | MBC [2]: > 50.8 mg/L | MIC [3]: ≤ 40.7 µM

Compound: O=C(N/N=C/c1ccc([N+](=O)[O-])s1)c1ccc(Br)cc1
MIC [1]: 0.63 mg/L (≈ 1.78 µM) | MBC [2]: 0.63 mg/L (≈ 1.78 µM) | MIC [3]: ≤ 2.12 µM

Compound: CCCCNc1ccc(C(=O)N/N=C/c2ccc([N+](=O)[O-])s2)cc1
MIC [1]: 6.22 mg/L (≈ 18 µM) | MBC [2]: > 49.8 mg/L | MIC [3]: ≤ 22.4 µM

Compound: CCCCOc1ccc(C(=O)N/N=C/c2ccc([N+](=O)[O-])s2)cc1
MIC [1]: 10.3 mg/L (≈ 29.7 µM) | MBC [2]: > 41.2 mg/L | MIC [3]: ≤ 35.4 µM

MIC [3]: ≤ 24.3 µM
Compound: CCCOc1ccc(C(=O)N/N=C/c2ccc([N+](=O)[O-])s2)cc1

Compound: O=C(N/N=C/c1ccc([N+](=O)[O-])s1)c1ccc(Cl)c(Cl)c1
MIC [1]: 0.63 mg/L (≈ 1.83 µM) | MBC [2]: 0.63 mg/L (≈ 1.83 µM) | MIC [3]: ≤ 2.21 µM

Compound: C=Cc1ccc(C(=O)N/N=C/c2ccc([N+](=O)[O-])s2)cc1
MIC [1]: 3.38 mg/L (≈ 11.2 µM) | MBC [2]: > 54 mg/L | MIC [3]: ≤ 15.7 µM

Compound: O=C(N/N=C/c1ccc([N+](=O)[O-])s1)c1ccccc1
MIC [1]: 3.9 mg/L (≈ 14.2 µM) | MBC [2]: ≥ 125 mg/L | MIC [3]: ≤ 16.7 µM

Compound: CC(=O)c1ccc(C(=O)N/N=C/c2ccc([N+](=O)[O-])s2)cc1
MIC [1]: 0.11 mg/L (≈ 0.347 µM) | MBC [2]: 0.22 mg/L (≈ 0.693 µM) | MIC [3]: ≤ 0.44 µM

Compound: O=C(N/N=C/c1ccc([N+](=O)[O-])s1)c1ccc(I)cc1
MIC [1]: 5.55 mg/L (≈ 13.8 µM) | MBC [2]: > 88.8 mg/L | MIC [3]: ≤ 14 µM

Compound: CC(C)c1ccc(C(=O)N/N=C/c2ccc([N+](=O)[O-])s2)cc1
MIC [1]: 5.02 mg/L (≈ 15.8 µM) | MBC [2]: > 40.2 mg/L | MIC [3]: ≤ 28.6 µM

Compound: O=C(N/N=C/c1ccc([N+](=O)[O-])s1)c1ccc(Cl)cc1
MIC [1]: 1.09 mg/L (≈ 3.52 µM) | MBC [2]: 2.18 mg/L (≈ 7.04 µM) | MIC [3]: ≤ 5.52 µM
